Measurements as given in ChEMBL document CHEMBL2016502, “Synthesis and fungicidal activity of tubulin polymerisation promoters. Part 2: pyridazines” (2012).
≈ marks a conversion by molar mass, not a printed value. Calls of active or inactive are those of the source. The rule behind the calls is not given here.

Assays:
[1] = system: Zymoseptoria tritici; assay: Antifungal activity against Mycosphaerella graminicola infected in wheat plant assessed as decrease in wheat leaf blotch relative to control; type: functional
Summary of the method: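 Wheat plants (cv. Riband, two weeks old) were treated in a spray chamber with formulated compound diluted in water and spray-inoculated with spores 1 day later. They were incubated for 1 day at 22/21 °C (day/night) and 95% rh, then kept in a greenhouse at 22/21 °C and 70% rh. Efficacy was scored 16–19 days after application, against diseased untreated checks.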

[2] = system: Botrytis cinerea; assay: Antifungal activity against Botrytis cinerea infected tomato plant assessed as leaf area with disease after 2 days relative to control; type: functional; details: 48 h
Summary of the method: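 Tomato plants (cv. Roter Gnom, four weeks old) received a spray-chamber application of formulated compound in water. A spore suspension was sprayed on 2 days after treatment. Plants were incubated in a greenhouse at 20 °C and 95% rh. Diseased leaf area (%) was assessed 5–6 days after application, when untreated checks were adequately diseased.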

[3] = system: Alternaria solani; assay: Antifungal activity against Alternaria solani infected in tomato plant assessed as leaf area with disease after 2 days relative to control; type: functional; details: 48 h
Summary of the method: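 Four-week-old tomato plants (cv. Roter Gnom) were sprayed in a chamber with formulated compound diluted in water. Plants were spray-inoculated with a spore suspension 2 days later and held in a greenhouse at 22/18 °C (day/night) and 95% rh.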

[4] = biological target: Tubulin (Sus scrofa) (UniProt P02554+P02550); assay: Induction of porcine tubulin polymerization at 0.24 to 20 ppm by spectrophotometric analysis; type: protein assay
Tubulin (Sus scrofa), sequence (P02550 whole entry, looked up): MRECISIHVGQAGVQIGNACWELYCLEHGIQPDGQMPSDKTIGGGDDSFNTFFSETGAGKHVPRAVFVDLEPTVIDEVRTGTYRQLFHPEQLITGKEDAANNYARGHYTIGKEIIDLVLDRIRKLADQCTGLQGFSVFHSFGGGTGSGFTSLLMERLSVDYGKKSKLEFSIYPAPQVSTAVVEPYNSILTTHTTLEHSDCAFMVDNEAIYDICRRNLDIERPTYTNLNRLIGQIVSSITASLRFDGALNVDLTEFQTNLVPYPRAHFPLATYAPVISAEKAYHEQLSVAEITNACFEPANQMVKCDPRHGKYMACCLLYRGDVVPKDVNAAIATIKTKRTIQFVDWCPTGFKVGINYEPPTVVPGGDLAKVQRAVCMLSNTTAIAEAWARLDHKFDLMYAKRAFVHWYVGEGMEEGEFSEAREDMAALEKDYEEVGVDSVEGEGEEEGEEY
Tubulin (Sus scrofa), sequence (P02554 whole entry, looked up): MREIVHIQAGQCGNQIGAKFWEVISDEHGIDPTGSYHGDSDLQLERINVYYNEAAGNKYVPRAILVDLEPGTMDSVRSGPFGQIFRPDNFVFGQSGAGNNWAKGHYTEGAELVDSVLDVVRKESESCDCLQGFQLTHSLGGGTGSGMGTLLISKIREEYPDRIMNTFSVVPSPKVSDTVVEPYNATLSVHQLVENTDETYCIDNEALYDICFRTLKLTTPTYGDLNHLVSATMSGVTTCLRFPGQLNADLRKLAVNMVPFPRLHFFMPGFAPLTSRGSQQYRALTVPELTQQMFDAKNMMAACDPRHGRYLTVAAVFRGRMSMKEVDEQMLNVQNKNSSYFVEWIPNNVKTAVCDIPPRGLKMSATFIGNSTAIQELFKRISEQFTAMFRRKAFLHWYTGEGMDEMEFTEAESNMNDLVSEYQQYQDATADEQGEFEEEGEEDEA
Summary of the method: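 Compound was added at reaction start at 20, 2.2 and 0.24 ppm from a 0.2 mM DMSO solution. The reaction was started at 37 °C and followed by absorbance at 340 nm. Paclitaxel served as positive control and DMSO as negative control.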

| SMILES | EC80 [1] | EC80 [2] | EC80 [3] | Activity [4] |
| --- | --- | --- | --- | --- |
| CN(C)c1nnc(Cl)c(-c2c(F)cc(F)cc2F)c1-c1ccc(Cl)cc1 | 6 µg/mL (≈ 15.1 µM) | 40 µg/mL (≈ 100 µM) | 16 µg/mL (≈ 40.2 µM) | – |
| Cc1nnc(Cl)c(-c2c(F)cc(F)cc2F)c1-c1ccc2ccccc2n1 | 5 µg/mL (≈ 13 µM) | 1 µg/mL (≈ 2.59 µM) | 4 µg/mL (≈ 10.4 µM) | – |
| COc1cc(F)cc(F)c1-c1c(Cl)nnc(C)c1-c1ccc(Cl)nc1 | 95 µg/mL (≈ 249 µM) | > 200 µg/mL | 17 µg/mL (≈ 44.5 µM) | – |
| Cc1nnc(O)c(-c2c(F)cc(F)cc2F)c1-c1ccc(Cl)cc1 | > 200 µg/mL | > 200 µg/mL | > 200 µg/mL | – |
| COc1nnc(Cl)c(-c2c(F)cc(F)cc2F)c1-c1ccc(Cl)cc1 | 14 µg/mL (≈ 36.3 µM) | 58 µg/mL (≈ 151 µM) | 92 µg/mL (≈ 239 µM) | – |
| Cc1nnc(Cl)c(-c2c(F)cc(F)cc2F)c1-c1ccc(Cl)cc1 | 2 µg/mL (≈ 5.42 µM) | 6 µg/mL (≈ 16.3 µM) | 2 µg/mL (≈ 5.42 µM) | – |
| C#Cc1ccc(-c2c(C)nnc(Cl)c2-c2c(F)cc(F)cc2F)cc1 | 1 µg/mL (≈ 2.79 µM) | 3 µg/mL (≈ 8.36 µM) | 1 µg/mL (≈ 2.79 µM) | – |
| COc1cc(F)c(-c2c(Cl)nnc(C)c2-c2ccc(Cl)nc2)cc1F | 46 µg/mL (≈ 120 µM) | 23 µg/mL (≈ 60.2 µM) | 19 µg/mL (≈ 49.7 µM) | – |
| Cc1nnc(Cl)c(-c2c(F)cc(F)cc2F)c1Cc1ccccc1 | 50 µg/mL (≈ 143 µM) | 77 µg/mL (≈ 221 µM) | 56 µg/mL (≈ 161 µM) | – |
| Cc1nnc(Cl)c(-c2c(F)cc(F)cc2F)c1-c1ccc(Cl)nc1 | 1 µg/mL (≈ 2.7 µM) | 1 µg/mL (≈ 2.7 µM) | 2 µg/mL (≈ 5.4 µM) | – |
| Cc1nnc(Cl)c(-c2c(F)cc(F)cc2F)c1-c1ccc(Cl)s1 | 41 µg/mL (≈ 109 µM) | 25 µg/mL (≈ 66.6 µM) | 49 µg/mL (≈ 131 µM) | Active |
| Cc1nnc(Cl)c(-c2c(F)cccc2F)c1-c1ccc(Cl)nc1 | 60 µg/mL (≈ 170 µM) | 78 µg/mL (≈ 221 µM) | 54 µg/mL (≈ 153 µM) | – |
| CSc1nnc(Cl)c(-c2c(F)cc(F)cc2F)c1-c1ccc(Cl)cc1 | 90 µg/mL (≈ 224 µM) | 124 µg/mL (≈ 309 µM) | 42 µg/mL (≈ 105 µM) | – |
| Cc1nnc(F)c(-c2c(F)cc(F)cc2F)c1-c1ccc(Cl)cc1 | 191 µg/mL (≈ 542 µM) | 8 µg/mL (≈ 22.7 µM) | 17 µg/mL (≈ 48.2 µM) | – |
| Cc1nnc(C)c(-c2c(F)cc(F)cc2F)c1-c1ccc(Cl)cc1 | 14 µg/mL (≈ 40.1 µM) | 4 µg/mL (≈ 11.5 µM) | 18 µg/mL (≈ 51.6 µM) | – |
| Cc1nnc(Cl)c(-c2ncc(Cl)cc2Cl)c1-c1ccc(Cl)nc1 | 9 µg/mL (≈ 23.3 µM) | 15 µg/mL (≈ 38.9 µM) | 33 µg/mL (≈ 85.5 µM) | – |
| Fc1cc(F)c(-c2c(Cl)nnc(Cl)c2-c2ccc(Cl)cc2)c(F)c1 | 96 µg/mL (≈ 246 µM) | 127 µg/mL (≈ 326 µM) | 134 µg/mL (≈ 344 µM) | – |
| COc1nnc(C)c(-c2ccc(Cl)cc2)c1-c1c(F)cc(F)cc1F | 53 µg/mL (≈ 145 µM) | 97 µg/mL (≈ 266 µM) | 57 µg/mL (≈ 156 µM) | – |
| CC(=O)O[C@H]1C(=O)[C@@]2(C)[C@H]([C@H](OC(=O)c3ccccc3)[C@]3(O)C[C@H](OC(=O)[C@H](O)[C@@H](NC(=O)c4ccccc4)c4ccccc4)C(C)=C1C3(C)C)[C@]1(OC(C)=O)CO[C@@H]1C[C@@H]2O | – | – | – | Active |
| COc1cc(F)c(-c2c(Cl)nnc(C)c2-c2ccc(Cl)nc2)c(F)c1 | 3 µg/mL (≈ 7.85 µM) | 1 µg/mL (≈ 2.62 µM) | 1 µg/mL (≈ 2.62 µM) | – |
